Source: publication PMC5352491 (ACS chemical neuroscience, 2016)
Entries after “also recorded” stand apart in the source; their conditions may differ. Where two headings read alike, the source gives them in different places.

How the values were obtained:
[1] = target: human δ opioid receptor (δ-OR) (Homo sapiens, UniProt P41143); experiment: calcium mobilization assay, δ-OR agonist activity; type: cell-based; details: for δ-OR agonist activity in HTS of extract / LC-MS fractions: approximately 20.0 μg/mL, DPDPE control 100 nM; for activity at δ-OR (agonist or antagonist): up to 50.0 μM
Chain of human δ opioid receptor (δ-OR) (P41143 whole entry): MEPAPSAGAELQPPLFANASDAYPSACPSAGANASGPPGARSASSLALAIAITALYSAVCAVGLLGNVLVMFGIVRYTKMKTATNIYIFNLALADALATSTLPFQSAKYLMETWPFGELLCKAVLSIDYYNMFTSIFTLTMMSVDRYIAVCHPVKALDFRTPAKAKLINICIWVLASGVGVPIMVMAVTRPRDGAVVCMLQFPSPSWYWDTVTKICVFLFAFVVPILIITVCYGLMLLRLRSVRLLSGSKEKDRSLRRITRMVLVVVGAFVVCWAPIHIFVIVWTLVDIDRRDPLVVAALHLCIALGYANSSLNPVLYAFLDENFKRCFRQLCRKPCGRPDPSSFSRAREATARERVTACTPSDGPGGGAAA

[2] = target: human μ opioid receptor (μ-OR) (Homo sapiens, UniProt P35372); experiment: cell-based; type: cell-based
Chain of human μ opioid receptor (μ-OR) (P35372 whole entry): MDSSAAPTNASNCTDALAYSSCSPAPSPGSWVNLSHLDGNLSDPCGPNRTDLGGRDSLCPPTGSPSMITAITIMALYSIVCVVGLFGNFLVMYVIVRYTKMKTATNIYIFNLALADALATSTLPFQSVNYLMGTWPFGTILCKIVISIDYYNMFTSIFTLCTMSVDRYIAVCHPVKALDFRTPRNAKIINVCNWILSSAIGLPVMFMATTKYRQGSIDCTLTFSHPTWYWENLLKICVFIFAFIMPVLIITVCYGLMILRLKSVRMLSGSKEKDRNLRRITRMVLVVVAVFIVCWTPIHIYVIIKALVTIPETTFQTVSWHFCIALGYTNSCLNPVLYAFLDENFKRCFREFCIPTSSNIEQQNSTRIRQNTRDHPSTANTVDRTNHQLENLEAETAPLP

μ-OR [3] = experiment: fluorescent endocytosis assay; type: cell-based; details: 30 min; DAMGO 1 μM, others 10 μM
μ-OR [4] = experiment: biotin protection endocytosis assay; type: cell-based; details: 10 μM each, 30 min
WT C57BL/6 mice [5] = experiment: forced swim test, wild type mice; type: in vivo; details: 40 mg/kg ip; for antidepressant-like activity in forced swim test: p = 0.003 vs saline, 40 mg/kg
Method in brief: (§1)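 Male C57BL/6 mice (wild type or δ-OR knockout littermates, 8–10 weeks, 9 per group) on a 12-h reversed light/dark cycle, tested in the dark phase after 2 h room habituation. Given saline vehicle or test compound (40 mg/kg ip), then placed in a water cylinder (30 cm diameter, 22–24 cm deep, 36.0 ± 0.2 °C) for 6 min. Video recorded; seconds immobile scored.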

δ-KO C57BL/6 mice [6] = experiment: forced swim test, δ-OR knockout mice; type: in vivo; details: 40 mg/kg ip, p = 0.20 vs saline
Method in brief: as §1

WT C57BL/6 mice [7] = details: mouse, in vivo, ip, 40 mg/kg
δ-KO C57BL/6 mice [8] = details: mouse, in vivo, ip, 40 mg/kg
WT C57BL/6 mice [9] = details: unknown target; cited from earlier work
κ-OR = κ-OR (Homo sapiens, UniProt P41145); experiment: κ-OR agonist/antagonist screen; type: cell-based; details: up to 50.0 μM
Chain of κ-OR (P41145 whole entry): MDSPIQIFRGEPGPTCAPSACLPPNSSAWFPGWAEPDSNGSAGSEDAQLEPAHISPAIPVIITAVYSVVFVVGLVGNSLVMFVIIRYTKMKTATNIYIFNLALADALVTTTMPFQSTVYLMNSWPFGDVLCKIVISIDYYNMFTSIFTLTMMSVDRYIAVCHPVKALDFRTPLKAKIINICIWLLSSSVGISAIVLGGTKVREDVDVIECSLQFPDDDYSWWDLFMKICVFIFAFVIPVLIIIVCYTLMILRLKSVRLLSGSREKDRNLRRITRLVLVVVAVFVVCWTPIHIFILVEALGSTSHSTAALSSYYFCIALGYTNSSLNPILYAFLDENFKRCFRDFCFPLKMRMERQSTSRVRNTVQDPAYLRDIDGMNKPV

human μ-OR [10] = target: T1, human μ-OR (Homo sapiens, UniProt P35372); experiment: cell-based; details: HEK-293T, read-out: Gi Emax(%)
Target sequence in this assay (P35372 whole entry): as the sequence (P35372 whole entry) above

human μ-OR [11] = target: T1, human μ-OR; experiment: cell-based; details: HEK-293T, read-out: β-arrestin-2 Emax (%)
Target sequence in this assay (P35372 whole entry): as above
Target sequence in this assay (P32121 whole entry partner): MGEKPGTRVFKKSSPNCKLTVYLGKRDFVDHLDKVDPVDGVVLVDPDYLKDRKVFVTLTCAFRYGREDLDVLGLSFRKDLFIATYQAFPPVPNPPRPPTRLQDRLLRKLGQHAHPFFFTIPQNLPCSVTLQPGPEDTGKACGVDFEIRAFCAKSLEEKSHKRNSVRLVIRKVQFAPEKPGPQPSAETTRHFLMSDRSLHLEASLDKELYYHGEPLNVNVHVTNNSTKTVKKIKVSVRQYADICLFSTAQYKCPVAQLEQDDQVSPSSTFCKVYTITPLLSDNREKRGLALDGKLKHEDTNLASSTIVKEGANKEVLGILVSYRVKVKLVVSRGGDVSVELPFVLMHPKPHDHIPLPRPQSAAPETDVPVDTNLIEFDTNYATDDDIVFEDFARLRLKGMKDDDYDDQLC

HEK 293T cells = experiment: toxicity seen in the β-arrestin-2 recruitment assay; type: cell-based; details: cells of the β-arrestin-2 dose-response

## COc1cc2ccnc3c2c(c1O)NC=C3 [9-demethyl aaptamine (11), 9-demethyl aaptamine]
[1]
  δ-OR agonist activity in HTS of extract / LC-MS fractions: measurable δ-OR agonist activity
[2]
  μ-OR agonist activity in HTS of extract / LC-MS fractions: very weak partial agonism
[2]; read-out: EC50 μ-OR
  EC50: 6.03 ± 1.2 µM

## CN1CC[C@]23c4c5ccc(O)c4O[C@H]2[C@@H](O)C=C[C@H]3[C@H]1C5 [morphine (1), morphine]
μ-OR [3]
  μ-OR endocytosis by immunofluorescence: did not promote significant endocytosis
μ-OR [4]
  μ-OR endocytosis, biotin protection assay: induced no significant endocytosis

## CNc1c2c(c3nc4ccccc4c4c3c1N=C4)NCCC2=O [plakinidine A (19), plakinidine A]
[1]
  activity at δ-OR (agonist or antagonist): not active
[2]
  activity at μ-OR (agonist or antagonist): not active

## mitragynine [mitragynine (21)]
μ-OR [3]
  μ-OR endocytosis by immunofluorescence: did not promote receptor endocytosis

## C[C@@H](NC(=O)[C@@H](N)Cc1ccc(O)cc1)C(=O)NCC(=O)N(C)[C@@H](Cc1ccccc1)C(=O)NCCO [DAMGO (6), DAMGO]
μ-OR [3]
  μ-OR endocytosis by immunofluorescence: also promoted endocytosis; also recorded: promoted μ-OR endocytosis
μ-OR [4]
  μ-OR endocytosis, biotin protection assay: promoted significant endocytosis
μ-OR [4]; listed as DAMGO
  μ-OR endocytosis, biotin protection assay: promoted μ-OR endocytosis

## COC1=Cc2ccnc3ccnc(c23)C1=O [demethyl (oxy) –aaptamine (12), demethyl (oxy) –aaptamine]
[1]
  δ-OR agonist activity in HTS of extract / LC-MS fractions: measurable δ-OR agonist activity
[2]
  μ-OR agonist activity in HTS of extract / LC-MS fractions: very weak partial agonism
[2]; read-out: EC50 μ-OR
  EC50: 4.1 ± 1.2 µM

## CCC(=O)C(CC(C)N(C)C)(c1ccccc1)c1ccccc1 (centres unmarked) [methadone (S6), methadone]
μ-OR [3]
  μ-OR endocytosis by immunofluorescence: also promoted endocytosis; also recorded: promoted μ-OR endocytosis
μ-OR [4]
  μ-OR endocytosis, biotin protection assay: promoted significant endocytosis; also recorded: promoted μ-OR endocytosis

## CC(C)c1c2c(c3nc4ccccc4c4c3c1N=C4)NCCC2=O [plakinidine B (20), plakinidine B]
[1]
  activity at δ-OR (agonist or antagonist): not active
[2]
  activity at μ-OR (agonist or antagonist): not active

## O=C1c2ccccc2-[n+]2ccc3c([nH]c4cc(Br)ccc43)c21 [10 bromofascaplysin (18), 10 bromofascaplysin]
[2]; read-out: EC50 μ-OR
  EC50: 4.2 ± 3.7 µM

## COc1cc2ccnc3c2c(c1OC)NC=C3 [aaptamine (10), aaptamine]
[1]
  EC50: 5.1 ± 0.2 µM
[2]
  EC50: 10.1 ± 1.4 µM
WT C57BL/6 mice [5]; listed as Aaptamine
  antidepressant-like activity in forced swim test: showed antidepressant-like activity in WT
WT C57BL/6 mice [5]; listed as aaptamine
  antidepressant-like activity in forced swim test: showed antidepressant-like activity
WT C57BL/6 mice [5]; saline ~30 s
  time immobile in forced swim test (average): ~ 10 s
δ-KO C57BL/6 mice [6]; listed as Aaptamine
  effect in forced swim test: antidepressant-like activity in WT but not δ-KO mice
δ-KO C57BL/6 mice [6]; listed as aaptamine
  effect in forced swim test: no effect
WT C57BL/6 mice [7]
  effect on general locomotion: no effect on general locomotion
δ-KO C57BL/6 mice [8]
  effect on general locomotion: no effect on general locomotion
WT C57BL/6 mice [9]
  effect on immobility time in forced swim test: significant effect on the immobility time

## O=C1c2ccccc2-[n+]2ccc3c([nH]c4ccccc43)c21 [fascaplysin (17), fascaplysin]
[1]
  activity at δ-OR (agonist or antagonist): no significant agonist or antagonist activity
[2]
  EC50: 6.3 ± 0.2 µM
[2]; read-out: Emax at the μ-OR
  Emax: 100%
κ-OR
  activity at κ-OR (agonist or antagonist): no significant agonist or antagonist activity
Human μ-OR [10]
  Emax: 111%
Human μ-OR [11]
  Emax: 78%
μ-OR [3]
  μ-OR endocytosis by immunofluorescence: promoted substantial endocytosis; also recorded: promoted μ-OR endocytosis
μ-OR [4]
  μ-OR endocytosis, biotin protection assay: promoted substantial endocytosis; also recorded: promoted μ-OR endocytosis
HEK 293T cells
  toxic concentration: higher than 50 μM
